{
  "source": "ChEMBL document CHEMBL4007509",
  "about": "“Structural Optimizations of Thieno[3,2-b]pyrrole Derivatives for the Development of Metabolically Stable Inhibitors of Chikungunya Virus” (J Med Chem, 2017)",
  "key": {"Chikungunya virus [1]": {"system": "Chikungunya virus", "experiment": "Antiviral activity against wild type Chikungunya virus IMT infected in HEK293T cells assessed as reduction in virus infection after 24 hrs by FITC immunofluorescence-based single cell quantification high content screening assay", "type": "functional", "details": "HEK-293T"}, "[2]": {"experiment": "Plasma concentration in C57BL/6 mouse at 10 mg/kg, po administered as single dose measured within 1 hr post dose by HPLC-MS/MS analysis", "type": "ADME, organism-based", "method_in_brief": "(§1)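 Male C57BL/6 mice received a single 3 mg/kg iv or 10 mg/kg po dose in 5% DMSO/70% PEG400/25% water. Plasma was sampled at set times over 24 h and analysed by HPLC-MS/MS, with a quantification limit of 0.5 ng/mL. Values are mean ± SD of three mice.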"}, "Chikungunya virus [3]": {"system": "Chikungunya virus", "experiment": "Antiviral activity against Chikungunya virus IMT infected in HEK 293T cells assessed as reduction in viral load at 5 uM measured up to 24 hrs by qRT-PCR analysis relative to control", "type": "functional"}, "[4]": {"experiment": "Selectivity index, ratio of CC50 for human BJ cells to EC50 for full length Gaussia princeps Gluc-tagged Chikungunya virus IMT", "type": "toxicity", "details": "read-out: Ratio CC50/EC50"}, "Chikungunya virus [5]": {"system": "Chikungunya virus", "experiment": "Antiviral activity against Chikungunya virus IMT infected in HEK 293T cells assessed as reduction in viral load measured up to 24 hrs by qRT-PCR analysis relative to control", "type": "functional, cell-based"}, "Liver": {"system": "Liver", "experiment": "Intrinsic clearance in human liver microsomes", "type": "ADME, microsome", "method_in_brief": "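Intrinsic clearance was measured in human liver microsome incubation and expressed in μL min−1 mg−1 microsomal protein.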"}, "[6]": {"experiment": "Plasma clearance in C57BL/6 mouse at 3 mg/kg, iv", "type": "ADME, organism-based", "method_in_brief": "(§2)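 Male C57BL/6 mice received a single 3 mg/kg iv or 10 mg/kg po dose of a solution in 5% DMSO, 70% PEG400 and 25% water. Results are terminal half-life (h), plasma clearance (mL min−1 kg−1), Vss (L/kg), Tmax (h), Cmax (ng/mL) and oral bioavailability. Values are mean ± SD of three mice.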"}, "[7]": {"experiment": "Terminal half life in C57BL/6 mouse at 3 mg/kg, iv", "type": "ADME, organism-based", "details": "in vivo, read-out: beta t1/2 (converted)", "method_in_brief": "as §2"}, "Sindbis virus": {"system": "Sindbis virus", "experiment": "Antiviral activity against Sindbis virus infected in HEK293T cells assessed as reduction in virus infection after 24 hrs by FITC-based assay", "type": "functional, cell-based", "details": "HEK-293T", "method_in_brief": "(§3)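 This was a pan-alphavirus panel against ONNV and SINV, read by immunofluorescence-based high content screen. Serial dilutions were normalized to untreated infection (100%) and noninfected cells (0%). The EC50, the concentration inhibiting 50% infectivity, came from a five-parameter asymmetric dose-response fit.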"}, "[8]": {"experiment": "Half life in human liver microsomes", "type": "ADME, microsome", "method_in_brief": "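Compounds were incubated with human liver microsomes. Half-life = ln(2)/slope, where the slope is ln(% detected) plotted against time, using the mean of at least 3 independent experiments.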"}, "[9]": {"experiment": "Volume of distribution in steady state in C57BL/6 mouse at 3 mg/kg, iv", "type": "ADME, organism-based", "details": "in vivo, read-out: Vdss", "method_in_brief": "as §2"}, "Chikungunya virus [10]": {"system": "Chikungunya virus", "experiment": "Antiviral activity against wild type Chikungunya virus IMT infected in HEK293T cells administered during virus adsorption stage (0 hrs post infection) measured after 24 hrs post infection by FITC immunofluorescence-based single cell quantification high content screening assay", "type": "functional"}, "Chikungunya virus [11]": {"system": "Chikungunya virus", "experiment": "Antiviral activity against wild type Chikungunya virus IMT infected in HEK293T cells administered 2 to 12 hrs post infection measured after 24 hrs post infection by FITC immunofluorescence-based single cell quantification high content screening assay", "type": "functional"}, "[12]": {"experiment": "Cytotoxicity against human BJ cells assessed as reduction in cell viability after 24 hrs by CellTiter-Glo luminescent assay", "type": "cell-based", "method_in_brief": "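BJ human fibroblast viability was measured by CellTiter-Glo luminescence after 24 h exposure to serial dilutions. Data were normalized to untreated cells (100%) and reagent background (0%). CC50 came from a five-parameter asymmetric fit.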"}, "Chikungunya virus [13]": {"system": "Chikungunya virus", "experiment": "Antiviral activity against full length gluc-tagged Chikungunya virus 2013 Caribbean CNR20235 infected in HEK293T cells assessed as reduction in virus infection after 24 hrs by gaussia luciferase reporter gene assay", "type": "functional, cell-based", "details": "2013 Caribbean CNR20235, HEK-293T"}, "[14]": {"experiment": "Selectivity index, ratio of CC50 for HEK293T cells to EC50 for full length Gaussia princeps Gluc-tagged Chikungunya virus IMT", "type": "toxicity", "details": "human, read-out: Ratio CC50/EC50"}, "[15]": {"experiment": "Plasma concentration in C57BL/6 mouse at 10 mg/kg, po administered as single dose measured at 24 hrs by HPLC-MS/MS analysis", "type": "ADME, organism-based", "method_in_brief": "as §1"}, "[16]": {"experiment": "Oral bioavailability in C57BL/6 mouse at 10 mg/kg", "type": "ADME, organism-based", "details": "in vivo", "method_in_brief": "as §2"}, "Chikungunya virus [17]": {"system": "Chikungunya virus", "experiment": "(§4) Antiviral activity against wild type Chikungunya virus IMT infected in HEK293T cells administered 2 to 4 hrs prior to infection followed by cels incubation in absence of compound from 0 hrs post infection onwards measured after 24 hrs by measured after 24 hrs post infection by FITC immunofluorescence-based single cell quantification high content screening assay", "type": "functional", "details": "HEK-293T"}, "Onyong-nyong virus": {"system": "Onyong-nyong virus", "experiment": "Antiviral activity against O'nyong-nyong virus Chad infected in HEK293T cells assessed as reduction in virus infection after 24 hrs by FITC-based assay", "type": "functional, cell-based", "details": "HEK-293T", "method_in_brief": "as §3"}, "Chikungunya virus [18]": {"system": "Chikungunya virus", "experiment": "Antiviral activity against full length gluc-tagged Chikungunya virus 2008 Singapore SGP11 infected in HEK293T cells assessed as reduction in virus infection after 24 hrs by gaussia luciferase reporter gene assay", "type": "functional, cell-based", "details": "2008 Singapore SGP11, HEK-293T"}, "Chikungunya virus [19]": {"system": "Chikungunya virus", "experiment": "Antiviral activity against wild type Chikungunya virus IMT infected in HEK293T cells at 5 uM administered 2 to 12 hrs post infection measured after 24 hrs post infection by alpha virus detection based FITC immunofluorescence-based single cell quantification high content screening assay", "type": "functional"}, "Chikungunya virus [20]": {"system": "Chikungunya virus", "experiment": "Antiviral activity against full length gluc-tagged Chikungunya virus IMT infected in human BJ cells assessed as reduction in virus infection after 24 hrs by gaussia luciferase reporter gene assay", "type": "functional, cell-based"}, "[21]": {"experiment": "Plasma concentration in C57BL/6 mouse at 3 mg/kg, iv administered as single dose measured within 1 hr post dose by HPLC-MS/MS analysis", "type": "ADME, organism-based", "method_in_brief": "as §1"}, "[22]": {"experiment": "Tmax in C57BL/6 mouse at 10 mg/kg, po", "type": "ADME, organism-based", "details": "in vivo", "method_in_brief": "as §2"}, "Chikungunya virus [23]": {"system": "Chikungunya virus", "experiment": "as §4, with “cells at 5 uM” for “cells”", "type": "functional"}, "[24]": {"experiment": "Plasma concentration in C57BL/6 mouse at 3 mg/kg, iv administered as single dose measured at 24 hrs by HPLC-MS/MS analysis", "type": "ADME, organism-based", "method_in_brief": "as §1"}, "Chikungunya virus [25]": {"system": "Chikungunya virus", "experiment": "Antiviral activity against wild type Chikungunya virus IMT infected in HEK293T cells administered 2 to 4 hrs prior to infection measured after 24 hrs post infection by FITC immunofluorescence-based single cell quantification high content screening assay", "type": "functional", "details": "HEK-293T"}, "Chikungunya virus [26]": {"system": "Chikungunya virus", "experiment": "Antiviral activity against Chikungunya virus IMT infected in HEK 293T cells assessed as reduction in viral load measured up to 24 hrs by qRT-PCR analysis", "type": "functional, cell-based"}, "[27]": {"experiment": "Cytotoxicity against HEK293T cells assessed as reduction in cell viability after 24 hrs by CellTiter-Glo luminescent assay", "type": "cell-based, HEK-293T", "details": "human", "method_in_brief": "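HEK 293T cell viability was measured by CellTiter-Glo luminescence after 24 h exposure to serial dilutions. Data were normalized to untreated cells (100%) and reagent background (0%). CC50, the concentration reducing viability by 50%, came from a five-parameter asymmetric fit.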"}, "[28]": {"experiment": "Terminal half life in C57BL/6 mouse at 10 mg/kg, po", "type": "ADME, organism-based", "details": "in vivo, read-out: beta t1/2 (converted)", "method_in_brief": "as §2"}, "Chikungunya virus [29]": {"system": "Chikungunya virus", "experiment": "Antiviral activity against full length Gaussia princeps Gluc-tagged Chikungunya virus IMT infected in HEK293T cells assessed as reduction in virus infection after 24 hrs by Gaussia luciferase reporter gene assay", "type": "functional, cell-based", "details": "HEK-293T"}, "[30]": {"experiment": "Cmax in C57BL/6 mouse at 10 mg/kg, po", "type": "ADME, organism-based", "design": "dose 10 mg/kg, route oral", "details": "in vivo", "method_in_brief": "as §2"}},
  "note": "The source made the active and inactive calls. The calls are words filed in the database; no cut-off is given here.",
  "data": [
    {"compound": "CCCNC(=O)C1CCN(C(=O)c2cc3sc(-c4ccccc4)cc3n2Cc2ccc(OC)cc2)CC1", "values": [
      {"measurement": "EC50", "setting": "Chikungunya virus [1]", "result": 4.03, "unit": "µM"},
      {"measurement": "concentration at 1 h", "setting": "[2]", "result": 2000, "unit": "nM"},
      {"measurement": "fold change (FC)", "setting": "Chikungunya virus [3]", "result": ">50"},
      {"measurement": "selectivity ratio", "setting": "[4]", "result": "> 20"},
      {"measurement": "Activity", "setting": "Chikungunya virus [5]", "result": "Dose-dependent effect"},
      {"measurement": "CLH", "setting": "Liver", "result": 31.4, "unit": "µL/min"},
      {"measurement": "clearance", "setting": "[6]", "result": 18.6, "unit": "mL/min/kg"},
      {"measurement": "half-life", "setting": "[7]", "result": 2.07, "unit": "h"},
      {"measurement": "EC50", "setting": "Sindbis virus", "result": 1.65, "unit": "µM"},
      {"measurement": "half-life", "setting": "[8]", "result": 0.737, "unit": "h"},
      {"measurement": "Vd", "setting": "[9]", "result": 2.45, "unit": "L/kg"},
      {"measurement": "Activity", "setting": "Chikungunya virus [10]", "result": "Active"},
      {"measurement": "Activity", "setting": "Chikungunya virus [11]", "result": "Active"},
      {"measurement": "CC50 at 24 h", "setting": "[12]", "result": "> 100", "unit": "µM"},
      {"measurement": "EC50", "setting": "Chikungunya virus [13]", "result": 2.18, "unit": "µM"},
      {"measurement": "selectivity ratio", "setting": "[14]", "result": "> 20"},
      {"measurement": "concentration at 24 h", "setting": "[15]", "result": "< 0.5", "unit": "ng/mL"},
      {"measurement": "bioavailability", "setting": "[16]", "result": 22, "unit": "%"},
      {"measurement": "EC50", "setting": "Chikungunya virus [17]", "result": "14 to 15", "unit": "µM"},
      {"measurement": "EC50", "setting": "Onyong-nyong virus", "result": 3.24, "unit": "µM"},
      {"measurement": "EC50", "setting": "Chikungunya virus [18]", "result": 2.26, "unit": "µM"},
      {"measurement": "Activity", "setting": "Chikungunya virus [19]", "result": "inactive"},
      {"measurement": "EC50", "setting": "Chikungunya virus [20]", "result": 5.07, "unit": "µM"},
      {"measurement": "concentration at 1 h", "setting": "[21]", "result": 2000, "unit": "nM"},
      {"measurement": "Tmax", "setting": "[22]", "result": 0.667, "unit": "h"},
      {"measurement": "Activity", "setting": "Chikungunya virus [23]", "result": "inactive"},
      {"measurement": "concentration at 24 h", "setting": "[24]", "result": "< 0.5", "unit": "ng/mL"},
      {"measurement": "EC50", "setting": "Chikungunya virus [25]", "result": 2.5, "unit": "µM"},
      {"measurement": "inhibition", "setting": "Chikungunya virus [26]", "result": "Dose-dependent effect"},
      {"measurement": "CC50 at 24 h", "setting": "[27]", "result": "> 100", "unit": "µM"},
      {"measurement": "half-life", "setting": "[28]", "result": 2.37, "unit": "h"},
      {"measurement": "EC50", "setting": "Chikungunya virus [29]", "result": 3.3, "unit": "µM"},
      {"measurement": "Cmax", "setting": "[30]", "result": 720, "unit": "ng/mL"}
    ]}
  ]
}
